Assay outcomes from PubChem BioAssay.
In the library only some 3.2% were active in any assay of this set; here they are far more common.
Mcl-1 Bim block: inhibitors of Bim peptide binding to Mcl-1, primary screen, biochemical, bead-based flow cytometry, multiplex. Induced myeloid leukemia cell differentiation protein Mcl-1 (Homo sapiens), Q07820. Bim peptide-Mcl-1 binding. inhibition, % at 10 µM. 190,000 compounds, 0.1% hits. AID 1009, 2008; in the data active means inhibition above about 40%
Mcl1-Bid inh: Mcl-1/Bid binding inhibitors, primary screen, biochemical, TR-FRET, 1536-well. inhibition, % at 21.7 µM. Induced myeloid leukemia cell differentiation protein Mcl-1 (Homo sapiens), Q07820. TR-FRET Mcl-1/Bid-Dy647 peptide binding. 220,000 compounds, 0.97% hits. AID 1021, 2008;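 active means compounds that cut the binding signal by more than half at the single screening dose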;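 further: His-tagged Mcl-1 with europium anti-His antibody binding Bid BH3 peptide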
Biofilm kill mix: clotrimazole potentiators killing C. albicans biofilm, primary screen, 4-compound mixtures; C. albicans biofilm persisters + clotrimazole, fluorescence viability; primary screen in compound mixtures of four per well; inhibition, % at 7.6 µM; 120,000 compounds, 0.02% hits; AID 1242, 2008;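 active means inhibition above 30.3% in the primary screen of four-compound pools, then above 30% when the compound was retested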;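 further: compounds exposed to preformed 24 h biofilms for 48 h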
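Probe or stimulus – Clotrimazole 50 µg/mL co-treatment · System – C. albicans biofilms · Schedule – 24 h biofilm formation, then 48 h compound exposure, 37 °C · Evaluation – percent inhibition of biofilm viability · Technique – 2-h Alamar Blue fluorescence, 535/590 nm excitation/emission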
Hck Nef HTS: inhibitors of Nef-activated human Hck kinase, primary screen, biochemical, Z-Lyte FRET, 384-well, Hck-YEEI | Tyrosine-protein kinase HCK (Homo sapiens), P08631 | Recombinant Hck-YEEI plus Nef, Z-Lyte FRET kinase assay | inhibition, % at 20 µM | 220,000 compounds, 0.68% hits;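 active means Hck-Nef kinase inhibition above about 50%, limit read from the data; inactive means inhibition below that limit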
Mcl1-Noxa inh: Mcl-1/Noxa binding inhibitors, primary screen, biochemical, TR-FRET, 1536-well; Induced myeloid leukemia cell differentiation protein Mcl-1 (Homo sapiens), Q07820; TR-FRET Mcl-1/Noxa peptide binding, 2 h; inhibition, % at 21.7 µM; 220,000 compounds, 1.5% hits;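 active means compounds that cut the protein-peptide binding signal by more than 50% relative to plate controls in a single-dose test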;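 further: His-tagged Mcl-1 with rhodamine Noxa BH3 peptide and terbium anti-His antibody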
14-3-3 Bad inh: inhibitors of 14-3-3 zeta/Bad binding, primary screen, biochemical, TR-FRET, bovine 14-3-3 zeta; 14-3-3 protein zeta/delta (Bos taurus), P63103; TR-FRET 14-3-3zeta/Dy647-pBad peptide displacement, 1 h; inhibition, % at 21.7 µM; 220,000 compounds, 0.71% hits; AID 781, 2007;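 active means inhibition above about 70%, limit read from the data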
Target sequence (P63103 whole entry, looked up): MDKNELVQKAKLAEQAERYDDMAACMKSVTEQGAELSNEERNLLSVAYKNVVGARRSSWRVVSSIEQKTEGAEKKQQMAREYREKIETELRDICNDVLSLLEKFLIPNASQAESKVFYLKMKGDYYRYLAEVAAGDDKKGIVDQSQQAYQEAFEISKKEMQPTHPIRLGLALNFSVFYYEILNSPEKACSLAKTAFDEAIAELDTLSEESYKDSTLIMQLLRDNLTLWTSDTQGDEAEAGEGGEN
Each line names hits and unclear results; the compound was inactive in the other large screens; [ ] = remark or other dose.

O=C1c2cccc(O)c2C(=O)c2c(O)cccc21	none
O=C(N/N=C/c1ccc(Br)s1)c1ccc([N+](=O)[O-])cc1	14-3-3 Bad inh 71
CN(C(=O)c1ccc(C#N)cc1)c1nnc(-c2cnccn2)s1	Mcl1-Bid inh 86 (no result: Mcl-1 Bim block)
CCCCc1nc2ccccc2c(NC(=O)CN(CC)CC)c1CCC	Mcl1-Bid inh 50.6, 14-3-3 Bad inh 74.0 (no result: Biofilm kill mix)
Cc1cccc2sc(NNC(=O)c3cc(=O)c4ccccc4o3)nc12	none
Nc1cccnc1Sc1cc(Cl)c(Cl)cc1Cl	Mcl1-Noxa inh 87.8 (no result: Biofilm kill mix)
COc1cc(C(=O)NC2(C(F)(F)F)NC(=O)N(CCCc3ccccc3)C2=O)cc(OC)c1OC (stereo not drawn)	Mcl1-Bid inh 64
O=C(CNS(=O)(=O)c1ccccc1)NCc1cccnc1	none
CC(=O)N(CN1C(=O)CCC1=O)c1ccc(Cl)c(Cl)c1	14-3-3 Bad inh 82
O=C(Nc1ccc(S(=O)(=O)Nc2nccs2)cc1)c1cc(-c2ccccc2Cl)nc2ccccc12	Mcl1-Bid inh 99 (no result: Biofilm kill mix)
O=C(CCCN1C(=O)c2ccccc2C1=O)NCCCn1ccnc1	Mcl1-Bid inh 82
CCOc1ccccc1NC1=C(Cl)C(=O)N(c2ccc(OC)cc2)C1=O	none
CCNC(=S)N/N=C/c1sc(N2CCCCC2)nc1-c1cccs1	none
O=C(COc1cccc2c1CCN(Cc1ccc(Br)cc1)C2=O)N1CCOCC1	none
CCOC(=O)c1ccc(NC(=O)CC2S/C(=N/N=C3/NC(=O)CS3)NC2=O)cc1 (stereo not drawn)	none
COc1ccc(S(=O)(=O)Nc2cc(Sc3ncn[nH]3)c(O)c3ccccc23)cc1	Mcl1-Noxa inh 90.5, 14-3-3 Bad inh 86.9[fluorescence artefact?] (no result: Biofilm kill mix)
CCOC(=O)C1CCN(CCC(=O)Nc2ccc(C)cc2)CC1	none
CC(C)CC(=O)NCCCCc1ccccc1	none
CCOC(=O)C1=C(C)NC(C)=C(C(=O)OCC)C1C(=O)OCC(=O)NC(C)C	none (no result: Biofilm kill mix)
CSc1nc(NC(C)(C)C)nc(Oc2ccc(=O)n(C)n2)n1	none (no result: Biofilm kill mix)
Cc1sc2ncnc(OCC(=O)Nc3ccc4c(c3)OCCO4)c2c1C	Mcl1-Bid inh 99 (no result: Biofilm kill mix)
CCOC(=O)c1c(CSC(=N)N)n(-c2ccc(Br)cc2)c2cc(Br)c(OC(C)=O)cc12	Mcl1-Noxa inh 65.5, 14-3-3 Bad inh 95.7[fluorescence artefact?]
Cc1cc(C)n2nc(C(=O)Nc3ccc4c(c3)OCO4)nc2n1	Mcl1-Noxa inh 53.5 (no result: Biofilm kill mix)
COc1ccc(NC(C)=O)cc1S(=O)(=O)Nc1ccc(C(=O)N2CCCC2)cc1	none (no result: Mcl-1 Bim block)
CCn1nc([N+](=O)[O-])c(C(C#N)c2nc3cc(C(F)(F)F)ccc3s2)c(Cl)c1=O (stereo not drawn)	Mcl1-Noxa inh 89.7 (no result: Biofilm kill mix, 14-3-3 Bad inh)
C/C(=N\Nc1ccc(F)cc1F)c1ccc(Br)s1	none
COc1ccc(-c2c(=O)n(OCc3ccccn3)c3ccccc3[n+]2[O-])cc1OC	Mcl1-Noxa inh 53.8 (no result: Biofilm kill mix)
CCS(=O)(=O)c1ccc2c(c1)N(S(C)(=O)=O)CC(C(=O)NN)O2 (stereo not drawn)	none
C#CCOCCOCCOCCNc1nc(N2CCN(C(=O)[C@H](CCCCN)n3cc(C(N)CO)nn3)CC2)nc(N2CCN(C(=O)[C@H](CCC(=O)O)n3cc(C(N)CC(C)C)nn3)CC2)n1 (stereo partly drawn)	none (no result: Mcl-1 Bim block)
Cn1ncc(Cl)c1C(=O)Nc1cccc(Cl)c1	Mcl1-Noxa inh 52
COc1cc(C(Nc2ccccn2)c2ccc3ccc(C)nc3c2O)cc(OC)c1O (stereo not drawn)	Mcl1-Noxa inh 93 (no result: Biofilm kill mix)
CCC(=O)Oc1ccc2c(=O)c(-c3ccc4ccccc4n3)c(CC)oc2c1C	Mcl1-Noxa inh 82.3
CCC(=O)N(CC)c1nc(-c2ccc(OC)cc2)cs1	Mcl1-Bid inh 53.6 (no result: Biofilm kill mix)
Cc1cccc(C)c1N1CCN(S(=O)(=O)N(C)C)CC1	none
O=c1c(Cc2ccccc2)c(O)c2cccc3c4c(n1c23)CCCC4	none (no result: Mcl-1 Bim block)
O=C(CSc1nc2ccccc2c(=O)n1Cc1ccco1)N1CCCCCC1	none (no result: Biofilm kill mix)
CCOC(=O)N1CCN(c2c(NCCCN(CC)CC)c(=O)c2=O)CC1	none (no result: Biofilm kill mix)
